According to ChEMBL document CHEMBL1123507, “Antipicornavirus activity of substituted phenoxybenzenes and phenoxypyridines” (J Med Chem, 1986):
Values after ≈ are worked out from the molar mass of the structure shown.

Key:
HeLa = experiment: Cytotoxicity concentration in HeLa cells; format: cell-based; details: human
How it was run: (§1)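 HeLa monolayers were seeded at (1.0-1.3) × 10^5 cells/well, grown 24 h at 36 °C in 5% CO2 to 60–75% cover, then refed with maintenance medium (1-2% heat-inactivated FCS) containing two-fold serial compound dilutions made from a 200 μg/mL stock in Me2SO/medium, with final Me2SO ≤0.1%. Cells were challenged with 10-100 TCID50 virus, and CPE was read microscopically at 48 and 72 h. MIC50 was the lowest concentration giving ≥50% CPE reduction versus virus control. Cytotoxicity was the lowest concentration causing cell death, a growth change or a morphology change in uninfected cultures.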

Coxsackievirus [1] = experiment: Ratio of the MIC50 of 6-(4-Nitro-phenoxy)-nicotinonitrile compared to compound obtained in the same test for coxsackie A21; format: functional
How it was run: (§2)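 Relative activity was calculated as the MIC50 of the positive control 5-cyano-2-(4-nitrophenoxy)pyridine divided by the MIC50 of the test compound. Both were measured in parallel in the same HeLa CPE test (48/72 h microscopic reading) against RV-1A, RV-2 or coxsackievirus A21.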

Coxsackievirus [2] = experiment: Lowest concentration to reduce viral effect by 50% or more against coxsackie virus A21; format: functional; how it was run: as §1
Enterovirus [3] = experiment: Lowest concentration to reduce viral effect by 50% or more against Rhinovirus (RV)-2; format: functional; how it was run: as §1
Enterovirus [4] = experiment: Lowest concentration to reduce viral effect by 50% or more against Rhinovirus (RV)-1A; format: functional; how it was run: as §1
Enterovirus [5] = experiment: Ratio of the MIC50 of 6-(4-Nitro-phenoxy)-nicotinonitrile compared to compound obtained in the same test for Rhinovirus (RV)-1A; format: functional; how it was run: as §2
Enterovirus [6] = experiment: Ratio of the MIC50 of 6-(4-Nitro-phenoxy)-nicotinonitrile compared to compound obtained in the same test for Rhinovirus (RV)-2; format: functional; how it was run: as §2

MIC50 (Coxsackievirus [2]) [µM] | MIC50 (Enterovirus [3]) [µM] | MIC50 (Enterovirus [4]) [µM] | SMILES | Toxicity (HeLa) [µM] | Relative activity (Coxsackievirus [1]) | Relative activity (Enterovirus [5]) | Relative activity (Enterovirus [6])
9.1 (≈ 2.49 µg/mL) | 45.6 (≈ 12.5 µg/mL) | 22.8 (≈ 6.24 µg/mL) | Clc1ccc(Oc2ccc(Cl)c(Cl)c2)cc1 | 91 | 1.4 | 2.3 | 
76.2 (≈ 25 µg/mL) | 38.1 (≈ 12.5 µg/mL) | 19 (≈ 6.23 µg/mL) | O=C(O)c1cc([N+](=O)[O-])ccc1Oc1ccc(Cl)c(Cl)c1 | 305 | 0.34 | 2.7 | 1.4
10.8 (≈ 3.14 µg/mL) | 1.1 (≈ 0.319 µg/mL) | 4.3 (≈ 1.25 µg/mL) | N#Cc1cc([N+](=O)[O-])ccc1Oc1cccc2ccccc12 | > 172 | 1.2 | 6 | 11.8
2 (≈ 0.616 µg/mL) | 1 (≈ 0.308 µg/mL) | 10 (≈ 3.08 µg/mL) | N#Cc1cc([N+](=O)[O-])ccc1Oc1ccc(C(F)(F)F)cc1 | 162 | 13 | 1.3 | 13
4.6 (≈ 1.24 µg/mL) | 9.3 (≈ 2.51 µg/mL) | 23 (≈ 6.22 µg/mL) | COc1cccc(Oc2ccc([N+](=O)[O-])cc2C#N)c1 | > 185 | 2.8 | 1.1 | 1.4
0.85 (≈ 0.249 µg/mL) | 21.3 (≈ 6.25 µg/mL) | 42.7 (≈ 12.5 µg/mL) | CS(=O)(=O)c1ccc(Oc2ccc([N+](=O)[O-])cc2)cc1 | 171 | 6.1 | 1.2 | 2.4
18.9 (≈ 5.01 µg/mL) | 9.4 (≈ 2.49 µg/mL) | 9.4 (≈ 2.49 µg/mL) | N#Cc1ccc(Oc2ccc([N+](=O)[O-])cc2C#N)cc1 | > 38 | 0.33 | 2.2 | 1.1
1.1 (≈ 0.302 µg/mL) | 0.58 (≈ 0.159 µg/mL) | 1.1 (≈ 0.302 µg/mL) | N#Cc1cc([N+](=O)[O-])ccc1Oc1cccc(Cl)c1 | > 91 | 11.8 | 23.6 | 44.7
0.41 (≈ 0.131 µg/mL) | 0.94 (≈ 0.3 µg/mL) | 1.6 (≈ 0.511 µg/mL) | N#Cc1cc([N+](=O)[O-])ccc1Oc1ccccc1Br | > 31 | 3.3 | 12.9 | 11.1
7.6 (≈ 2.49 µg/mL) | 1 (≈ 0.327 µg/mL) | 1.9 (≈ 0.622 µg/mL) | CS(=O)(=O)c1ccc(Oc2ccc(Br)cc2)cc1 | 38 | 2.5 | 9.8 | 19.7
> 151 |  | 15.7 (≈ 5.2 µg/mL) | Cc1cc(Oc2ccc(Cl)c(Cl)c2)ccc1S(C)(=O)=O | > 151 |  | 1.7 | 1.4
 | 2.2 (≈ 0.619 µg/mL) | 2.2 (≈ 0.619 µg/mL) | CC(=O)c1ccc(Oc2ccc(Cl)c(Cl)c2)cc1 | 49 |  | 11.8 | 11.8
17.2 (≈ 4.99 µg/mL) | 8.6 (≈ 2.5 µg/mL) | 86.2 (≈ 25 µg/mL) | CC(=O)c1ccc(Oc2ccc(S(C)(=O)=O)cc2)cc1 | 172 | 0.769 |  | 3
10.3 (≈ 3.09 µg/mL) | 20.7 (≈ 6.22 µg/mL) | > 167 | COc1ccc(Oc2ccc([N+](=O)[O-])cc2C#N)cc1OC | > 167 | 1.3 |  | 0.63
0.87 (≈ 0.249 µg/mL) | 21.8 (≈ 6.24 µg/mL) | > 350 | CSc1ccc(Oc2ccc([N+](=O)[O-])cc2C#N)cc1 | 350 | 6 |  | 2.4
157 (≈ 50 µg/mL) | 39 (≈ 12.4 µg/mL) | 10 (≈ 3.18 µg/mL) | CS(=O)(=O)c1cccc(Oc2ccc(Cl)c(Cl)c2)n1 | 157 |  | 2.6 | 0.66
 | 16.8 (≈ 6.24 µg/mL) | 33.7 (≈ 12.5 µg/mL) | O=S(=O)(c1ccc(Oc2ccc(Cl)c(Cl)c2)cc1)C(F)(F)F | > 135 |  | 0.39 | 1.5

More lines, now with the values behind:

SMILES | MIC50 (Coxsackievirus [2]) [µM] | MIC50 (Enterovirus [3]) [µM] | MIC50 (Enterovirus [4]) [µM] | Toxicity (HeLa) [µM] | Relative activity (Coxsackievirus [1]) | Relative activity (Enterovirus [5]) | Relative activity (Enterovirus [6])
N#Cc1cccnc1Oc1ccc(Cl)c(Cl)c1 | 12 (≈ 3.18 µg/mL) | 24 (≈ 6.36 µg/mL) | 47 (≈ 12.5 µg/mL) | > 189 | 1.1 | 0.55 | 1.1
N#Cc1ccc(Oc2ccccc2)nc1 | 64 (≈ 12.6 µg/mL) |  | 64 (≈ 12.6 µg/mL) | 676 | 0.81 | 0.4 | 
C[S+]([O-])c1ccc(Oc2ccc(Cl)c(Cl)c2)nc1 (centres undefined) | 83 (≈ 25.1 µg/mL) | 4 (≈ 1.21 µg/mL) | 2 (≈ 0.604 µg/mL) | 83 |  | 6.5 | 3.3
N#Cc1cc([N+](=O)[O-])ccc1Oc1cc(Cl)cc(Cl)c1 | 16.2 (≈ 5.01 µg/mL) | 8.1 (≈ 2.5 µg/mL) | 16.2 (≈ 5.01 µg/mL) | > 65 | 0.8 | 1.6 | 1.6
CC(=O)Nc1ccc(Oc2ccc(Cl)c(Cl)c2)c(C#N)c1 | 15.6 (≈ 5.01 µg/mL) | 3.7 (≈ 1.19 µg/mL) | 3.7 (≈ 1.19 µg/mL) | 62 | 1.7 | 3.5 | 3.5
N#Cc1cc([N+](=O)[O-])ccc1Oc1c(Cl)cccc1Cl | 16.2 (≈ 5.01 µg/mL) | 0.52 (≈ 0.161 µg/mL) | 3.9 (≈ 1.21 µg/mL) | > 65 | 0.8 | 5.3 | 25
N#Cc1ccc(Oc2ccc(Cl)c(Cl)c2)nc1 | 2 (≈ 0.53 µg/mL) | 19 (≈ 5.04 µg/mL) | 5 (≈ 1.33 µg/mL) | 377 | 13 | 4.1 | 2.7
N#Cc1cccc(Oc2ccc(Cl)c(Cl)c2)n1 | 23.5 (≈ 6.23 µg/mL) | > 378 | 94 (≈ 24.9 µg/mL) | 378 | 0.91 | 0.28 | 
O=S(=O)(O)c1ccc(Oc2ccc(Cl)c(Cl)c2)nc1 | 312 (≈ 99.9 µg/mL) | > 312 | 20 (≈ 6.4 µg/mL) | 312 |  | 1.3 | 
N#Cc1cc([N+](=O)[O-])ccc1Oc1cc(Cl)ccc1Cl | 2 (≈ 0.618 µg/mL) | 0.52 (≈ 0.161 µg/mL) | 0.26 (≈ 0.0804 µg/mL) | > 162 | 13 | 50 | 25
Clc1ccc(Oc2ccc(Br)cn2)cc1Cl | 4 (≈ 1.28 µg/mL) | 16 (≈ 5.1 µg/mL) | 4 (≈ 1.28 µg/mL) | 78 | 6.5 | 6.5 | 1.6
Nc1ccc(Oc2ccc(Cl)c(Cl)c2)nc1 | 98 (≈ 25 µg/mL) |  | 5 (≈ 1.28 µg/mL) | 88 |  | 4.1 | 
N#Cc1ccc(Oc2ccc(Cl)c(Cl)c2)c(C#N)c1 | 10.7 (≈ 3.09 µg/mL) | 10.7 (≈ 3.09 µg/mL) | > 173 | > 173 | 3.1 |  | 2.4
N#Cc1ccc(Oc2ccc(F)cc2)nc1 | 69 (≈ 14.8 µg/mL) |  | 34 (≈ 7.28 µg/mL) | 250 | 1.7 | 3.3 | 
